From publication PMC11959959 (Acta Pharmaceutica Sinica. B, 2024)

What was measured:
[1] = test system: B16F10 tumor-bearing mice; test: PET/CT imaging in B16F10 tumor-bearing mice; type: in vivo; settings: 0.5 and 1 h p.i.
Outline: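 Mice bear s.c. B16F10 allografts (1×10^6 cells, left flank), imaged at tumor volume ≥100 mm³, usually day 10. They receive 200 μCi of tracer in 100 μL normal saline by tail vein. Dynamic micro-PET/CT runs for 1 h from injection, with three mice per tracer. The PEGylated tracer also gets static scans at 0.5, 1, 5, 10 and 24 h. Data are decay-corrected and given as %ID/g.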

B16F10 cells = test: Cell uptake assay in B16F10 cells; type: cell-based, murine; settings: 750 kBq/mL, 5-80 min

“[^64Cu]QM-2303: 64Cu-labeled PEGibody from QM-2302 PEGylated with 4-arm PEG (KSSPHSRNSGSGSGSGSGRGDSPC; NOTA conjugated to the N-terminus; thiol group of the C-terminal cysteine linked to 4-arm PEG; labelled with ^64Cu in the cell assays)” was tested, and the “kidney accumulation” value [1] was “comparable to that of [^64Cu]QM-2301” and the “cell uptake / percentage of binding to integrin α5β1” value (B16F10 cells) was “greater percentage of binding to integrin α5β1 than [^64Cu]QM-2301 and [^64Cu]QM-2302”.
